{"data": "Measured values gathered from unrelated publications", "note": "Each line is one published result; the experiments were not run side by side."}
{"SMILES": "COc1ccc(COC[C@@](O)(CNCc2ccccc2)[C@@H]2CC[C@@H](C)C[C@H]2OCc2ccc(OC)cc2)cc1", "tested on": "A2780", "test": "cell growth or viability, MTT", "conditions": "30 µM, 72 h", "endpoint": "inhibition", "value": "100%"}
{"SMILES": "CO[C@@H]1[C@@H](OC(N)=O)[C@@H](O)[C@H](Oc2ccc3c(O)c(NC(=O)c4ccc(O)c(CC=C(C)C)c4)c(=O)oc3c2C)OC1(C)C", "tested on": "Klebsiella pneumoniae", "test": "microbial growth, broth dilution", "test system": "ATCC10031", "endpoint": "MIC", "value": "0.5 µg/mL"}
{"SMILES": "C[C@@H]1CC[C@@H]([C@](C)(O)CNCc2cccc(F)c2)[C@H](OCc2ccccc2)C1", "tested on": "A2780", "test": "cell growth or viability, MTT", "conditions": "10 µM, 72 h", "endpoint": "inhibition", "value": "30.6%"}
{"SMILES": "Cc1[nH]c(C(=O)Nc2ccc(C(=O)NCC(=O)O)cc2N2CCN(C(=O)OC(C)(C)C)CC2)c(Cl)c1Cl", "tested on": "Klebsiella pneumoniae", "test": "microbial growth, broth dilution", "test system": "ATCC700603", "endpoint": "MIC", "value": "> 32 µg/mL"}
{"SMILES": "C=CC(=O)NC1CCN(c2ncc3ncnc(Nc4ccc(Oc5ccc6c(c5)ncn6C)c(C)c4)c3n2)CC1", "tested on": "LS180", "test": "cell growth or viability", "endpoint": "EC50", "value": "5480 nM"}
{"SMILES": "CC(=O)Nc1ccc(Oc2ccc(C(=O)C(Cl)Cl)cc2[N+](=O)[O-])cc1Cl", "tested on": "NCI-H1650", "test": "cell growth or viability, MTT", "conditions": "2.5 µM", "endpoint": "inhibition", "value": "77.8%"}
{"SMILES": "Cl.N[C@@H]1CCN(c2cc(C(=O)NCC(=O)O)ccc2NC(=O)c2cc(Br)c(Br)[nH]2)C1", "tested on": "Klebsiella pneumoniae", "test": "microbial growth, broth dilution", "test system": "ATCC700603", "endpoint": "MIC", "value": "> 32 µg/mL"}
{"SMILES": "CN[C@H](CC(C)C)C(=O)N[C@H]1C(=O)N[C@@H](CC(N)=O)C(=O)N[C@H]2C(=O)N[C@H]3C(=O)N[C@H](C(=O)N[C@H](C(=O)O)c4cc(O)cc(O)c4-c4cc3ccc4O)[C@H](O)c3ccc(c(Cl)c3)Oc3cc2cc(c3O[C@@H]2O[C@H](CO)[C@@H](O)[C@H](O)[C@H]2O[C@H]2C[C@](C)(N)[C@H](O)[C@H](C)O2)Oc2ccc(cc2Cl)[C@H]1O", "tested on": "Streptococcus pneumoniae", "test": "microbial growth", "test system": "ATCC49619", "endpoint": "MIC", "value": "0.25 µM"}
{"SMILES": "C[C@@H]1CC[C@@H]([C@](C)(O)CNCc2cccc3ccccc23)[C@H](OCc2ccccc2)C1", "tested on": "A2780", "test": "cell growth or viability, MTT", "conditions": "30 µM, 72 h", "endpoint": "inhibition", "value": "94.2%"}
{"SMILES": "Cc1[nH]c(C(=O)Nc2ccc(C(=O)NCC(=O)O)cc2N2CC[C@@H](NC(=O)OC(C)(C)C)C2)c(Cl)c1Cl", "tested on": "Klebsiella pneumoniae", "test": "microbial growth, broth dilution", "test system": "ATCC700603", "endpoint": "MIC", "value": "> 32 µg/mL"}
{"SMILES": "C=C(F)C(=O)N1CCN(c2nc(OC[C@@H]3CCCN3C)nc3c2CCN(c2cccc4cccc(Cl)c24)C3)C[C@@H]1CC#N", "tested on": "NCI-H2122", "test": "cell growth or viability, ATP luminescence", "endpoint": "IC50", "value": "192 nM"}
{"SMILES": "COc1ccc(CNC[C@](O)(COCc2ccc(F)cc2)[C@@H]2CC[C@@H](C)C[C@H]2OCc2ccc(F)cc2)cc1", "tested on": "A2780", "test": "cell growth or viability, MTT", "conditions": "10 µM, 72 h", "endpoint": "inhibition", "value": "93.8%"}
{"SMILES": "NC(=O)c1ccc(Oc2ccc(C(=O)C(Cl)Cl)cc2[N+](=O)[O-])cc1", "tested on": "NCI-H1650", "test": "cell growth or viability, MTT", "conditions": "2.5 µM", "endpoint": "inhibition", "value": "59.3%"}
{"SMILES": "COc1ccc(CNC[C@](O)(COCc2ccc(OC)cc2)[C@@H]2CC[C@@H](C)C[C@H]2OCc2ccc(OC)cc2)cc1", "tested on": "A2780", "test": "cell growth or viability, MTT", "conditions": "10 µM, 72 h", "endpoint": "inhibition", "value": "98.7%"}
{"SMILES": "COc1cccc2c1C(=O)c1c(O)c3c(c(O)c1C2=O)C[C@@](O)(C(=O)CO)C[C@@H]3O[C@H]1C[C@H](N)[C@H](O)[C@H](C)O1", "tested on": "Caco-2", "test": "cell growth or viability, MTT", "conditions": "12.5 µg/mL, 48 h, serum-free", "endpoint": "viability", "value": "40.5%"}
